From ChEMBL document CHEMBL5370647 (J Med Chem, 2023)
The source made the active and inactive calls. The rule behind the calls is not given here.

How the values were obtained:
[1] = system: Mycobacterium tuberculosis; experiment: Antitubercular activity against RIF/INH-tolerant persistent Mycobacterium tuberculosis H37Rv assessed as reduction of viable bacteria at 4.9 uM incubated for 14 days followed by drug wash-out and measured after 21 days; assay type: functional, organism-based; conditions: time 14.0 day
Procedure, shortened: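 Static at 37 °C for 14 days, washed twice, resuspended in fresh 7H9 and recovered for 28 days. CFU plated 21 and 28 days after drug removal.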

[2] = Oral bioavailability in CD-1 mouse at 10 mg/kg by LC/MS/MS analysis; assay type: ADME, organism-based; conditions: in vivo
Procedure, shortened: (§1)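 Full PK study in CD1 mice at 10 mg/kg given by oral, intravenous and intraperitoneal routes. Plasma levels monitored over 8 h by LC/MS/MS.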

[3] = system: Mycobacterium tuberculosis; experiment: Antitubercular activity against non-replicating Mycobacterium tuberculosis H37Rv expressing luxCDAB assessed as inhibition of bacterial growth incubated for 7 days under hypoxia conditions followed by incubation in normoxia conditions for 5 days by luminescence based analysis; assay type: functional; conditions: 288 h, time 12 day
[4] = Metabolic stability of the compound in CD-1 mouse liver microsomes assessed as parent compound remaining at 5 uM preincubated for 5 mins followed by NADPH addition and measured after 30 mins by LC-TOF/MS analysis; assay type: ADME, Microsome; conditions: time 35 min, read-out: Stability
Procedure, shortened: (§2)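 Mouse liver microsomes incubated with compound in the presence of NADPH. Read-out is % parent compound remaining after 30 min.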

[5] = Metabolic stability of the compound in CD-1 mouse liver microsomes at 5 uM by LC-TOF/MS analysis; assay type: ADME, Microsome; procedure, shortened: as §2
[6] = AUC(last) in CD-1 mouse at 10 mg/kg, po by LC/MS/MS analysis; assay type: ADME, organism-based; design: dose 10 mg/kg, route po; conditions: in vivo
Procedure, shortened: (§3)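 CD1 mice dosed orally at 10 mg/kg (snapshot PK study). Plasma levels followed over 5 h by LC/MS/MS. T1/2, Cmax and AUC_last derived from the plasma profile.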

[7] = Half life in CD-1 mouse at 10 mg/kg, po by LC/MS/MS analysis; assay type: ADME, organism-based; conditions: in vivo; procedure, shortened: as §3
[8] = Cmax in CD-1 mouse at 10 mg/kg, po by LC/MS/MS analysis; assay type: ADME, organism-based; design: dose 10 mg/kg, route po; conditions: in vivo; procedure, shortened: as §3
[9] = Volume of distribution in CD-1 mouse at 10 mg/kg by LC/MS/MS analysis; assay type: ADME, organism-based; conditions: in vivo; procedure, shortened: as §1
[10] = Bioavailability in CD-1 mouse at 10 mg/kg, ip by LC/MS/MS analysis; assay type: ADME, organism-based; conditions: in vivo; procedure, shortened: as §1

CC[C@@H](CO)NCCN[C@@H](CC)CO
Activity [1]: inactive

Cc1cccc(-c2nc(Nc3ccncc3)c3ccn(C)c3n2)n1
bioavailability [2]: 25%
MIC50 [3]: < 1 µM
MIC90 [3]: < 1 µM
remaining at 0.5 h, 5 µM [4]: 39%
Stability [5]: Stable
AUClast [6]: 640 ng·h/mL
t1/2 [7]: 1.9 h
Cmax [8]: 280 ng/mL
Vd [9]: 4.65 L/kg
bioavailability [10]: 65%
